Article PMC5970965 (Prostaglandins & other lipid mediators, 2018)

Tests used:
[1] = rat liver microsomal metabolic stability; type: in vitro ADME; conditions: for half-life / microsomal CLint: both, rat, rat liver microsomes; for microsomal CLint: app (rat liver microsomes)
[2] = biological target: T1, fatty acid amide hydrolase (FAAH) (Homo sapiens, UniProt O00519); test: FAAH inhibition assay, substrate OMP; type: biochemical
T1 sequence (O00519 1-579): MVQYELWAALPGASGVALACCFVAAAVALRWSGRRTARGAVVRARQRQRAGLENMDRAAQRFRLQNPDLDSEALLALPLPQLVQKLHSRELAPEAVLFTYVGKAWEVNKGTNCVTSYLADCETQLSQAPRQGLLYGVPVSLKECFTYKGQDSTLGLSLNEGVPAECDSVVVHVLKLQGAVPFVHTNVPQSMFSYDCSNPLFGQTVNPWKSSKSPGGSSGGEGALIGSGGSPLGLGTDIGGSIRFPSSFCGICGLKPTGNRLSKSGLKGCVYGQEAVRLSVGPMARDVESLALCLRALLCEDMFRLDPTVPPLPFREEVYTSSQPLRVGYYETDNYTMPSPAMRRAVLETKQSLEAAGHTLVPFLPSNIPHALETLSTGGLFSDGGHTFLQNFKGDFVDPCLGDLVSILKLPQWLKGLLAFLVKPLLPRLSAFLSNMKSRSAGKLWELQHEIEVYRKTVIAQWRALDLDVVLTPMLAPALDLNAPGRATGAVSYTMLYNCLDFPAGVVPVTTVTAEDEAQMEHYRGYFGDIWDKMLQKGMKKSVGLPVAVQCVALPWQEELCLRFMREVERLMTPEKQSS
Procedure, shortened: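 FAAH activity was followed fluorimetrically (excitation 303 nm, emission 394 nm) at 37 °C using N-(6-methoxypyridin-3-yl)octanamide (OMP) at a final concentration of 50 μM. The reaction buffer was 0.1 M sodium phosphate, pH 8, containing 0.1 mg/mL BSA. Each experiment was run in triplicate, and values are given as average ± SD.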

[3] = human liver microsomal metabolic stability; type: in vitro ADME; conditions: both, human liver microsomes
[4] = biological target: T2, rat sEH enzyme (Rattus norvegicus, UniProt P80299); test: rat sEH inhibition assay; type: biochemical
T2 sequence (P80299 1-554): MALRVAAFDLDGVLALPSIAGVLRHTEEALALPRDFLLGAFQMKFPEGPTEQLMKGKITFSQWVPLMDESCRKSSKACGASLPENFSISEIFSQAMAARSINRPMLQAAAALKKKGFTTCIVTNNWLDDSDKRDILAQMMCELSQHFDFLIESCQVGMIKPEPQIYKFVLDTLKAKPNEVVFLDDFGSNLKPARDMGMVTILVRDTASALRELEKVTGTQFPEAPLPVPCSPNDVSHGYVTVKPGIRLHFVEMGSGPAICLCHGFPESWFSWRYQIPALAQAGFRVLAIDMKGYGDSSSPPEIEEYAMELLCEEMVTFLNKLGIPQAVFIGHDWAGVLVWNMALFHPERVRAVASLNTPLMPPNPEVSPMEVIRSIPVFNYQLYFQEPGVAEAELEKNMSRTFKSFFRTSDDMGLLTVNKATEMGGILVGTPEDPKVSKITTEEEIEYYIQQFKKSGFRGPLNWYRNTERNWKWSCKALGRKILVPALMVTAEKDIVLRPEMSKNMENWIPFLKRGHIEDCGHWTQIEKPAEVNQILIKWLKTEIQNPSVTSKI

[5] = cited from earlier work
[6] = biological target: T3, Human sEH (Homo sapiens, UniProt P34913); test: human sEH inhibition assay, fluorescent substrate CMNPC; type: biochemical
T3 sequence (P34913 1-555): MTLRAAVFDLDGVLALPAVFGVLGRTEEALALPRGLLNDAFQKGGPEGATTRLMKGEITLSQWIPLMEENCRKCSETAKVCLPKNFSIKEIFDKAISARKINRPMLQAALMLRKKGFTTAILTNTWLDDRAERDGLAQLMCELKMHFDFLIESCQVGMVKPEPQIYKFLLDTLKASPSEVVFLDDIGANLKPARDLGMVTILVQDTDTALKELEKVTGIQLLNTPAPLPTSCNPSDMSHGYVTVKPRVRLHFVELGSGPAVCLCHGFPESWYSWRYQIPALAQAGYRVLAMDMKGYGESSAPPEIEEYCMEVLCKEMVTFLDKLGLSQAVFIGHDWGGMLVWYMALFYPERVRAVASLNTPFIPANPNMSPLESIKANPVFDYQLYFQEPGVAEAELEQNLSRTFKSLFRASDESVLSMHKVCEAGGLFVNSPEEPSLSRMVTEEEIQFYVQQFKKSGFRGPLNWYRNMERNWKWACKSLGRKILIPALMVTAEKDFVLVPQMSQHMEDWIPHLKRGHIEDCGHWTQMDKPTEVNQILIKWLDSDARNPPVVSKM

[7] = apparent intrinsic clearance, CLint = k/P

| CLint, app (rat liver microsomes) [1, 7] | Structure (SMILES) | half-life [1] | microsomal CLint [1, 7] | IC50 [2] | half-life [3] | microsomal CLint [3] | IC50 [4] | CLint, app (human liver microsomes), previously published value in parenthesis [5] | IC50 [6] |
| --- | --- | --- | --- | --- | --- | --- | --- | --- | --- |
| – | Cc1ccc(S(=O)(=O)N2CCC(C(=O)Nc3ccc4cc(C(=O)O)ccc4c3)CC2)c(C)c1 [Compound 3, 6-(1-((2,4-dimethylphenyl)sulfonyl)piperidine-4-carboxamido)-2-naphthoic acid] | 0.433 h | 53.3 µL/min/mg | 23000 nM | 3.1 h | 7.5 µL/min/mg | 141 ± 20 nM | 6.3 µL/min/mg | 85 nM |
| <23.1 µL/min/mg | [2H]c1c([2H])c(S(=O)(=O)N2CCC(C(=O)Nc3ccc4cc(C(=O)O)ccc4c3)CC2)c(C([2H])([2H])[2H])c([2H])c1C([2H])([2H])[2H] [Compound 3i, 6-(1-((2,4-bis(methyl-d3)phenyl-3,5,6-d3)sulfonyl)piperidine-4-carboxamido)-2-naphthoic acid] | > 1 h | ~20 µL/min/mg | 8800 nM | > 4 h | < 5.8 µL/min/mg | – | – | 106 nM |
